Results on 11 compounds are retold here after ChEMBL document CHEMBL2331494, “First synthesis and biological evaluation of indeno[2,1-e]pyrazolo[3,4-b]pyrazin-5-one and related derivatives” (2013).

The structures appear in SMILES notation. Converted amounts (≈) assume the structure as drawn.

Type in all cases: functional
The test system of one test is Geotrichum candidum. Description: Antifungal activity against Geotrichum candidum AUMC 226 assessed as diameter of growth inhibition zone at 20 mg/ml at 28 degC after 7 days. As to conditions: AUMC 226, 168 h, read-out: DIZ. The method, boiled down:
(§1)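 Inocula: each fungus grown 7 days in Sabouraud's dextrose broth (30 ml per flask). Plates were 10 cm Petri dishes with 1 ml microbial suspension and 15 ml Sabouraud's dextrose agar each. Compound solutions were applied and the diameter of the growth inhibition zone was recorded.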

Test [1] relates to Scopulariopsis brevicaulis. Description: Antifungal activity against Scopulariopsis brevicaulis AUMC 729 assessed as diameter of growth inhibition zone at 20 mg/ml at 28 degC after 7 days. To be noted: AUMC 729, 168 h, read-out: DIZ. Put shortly: as §1
In the next test the test system is Fusarium oxysporum. In words: Antifungal activity against Fusarium oxysporum AUMC 5119 assessed as diameter of growth inhibition zone at 20 mg/ml at 28 degC after 7 days. As to conditions: AUMC 5119, 168 h, read-out: DIZ. Put shortly: as §1
Test [2] concerns Aspergillus flavus. In words: Antifungal activity against Aspergillus flavus AUMC 1276 assessed as diameter of growth inhibition zone at 20 mg/ml at 28 degC after 7 days. As to conditions: AUMC 1276, 168 h, read-out: DIZ. The method, boiled down: as §1
The subject of test [3] is Trichophyton rubrum. In words: Antifungal activity against Trichophyton rubrum AUMC 1804 assessed as diameter of growth inhibition zone at 20 mg/ml at 28 degC after 7 days. To be noted: AUMC 1804, 168 h, read-out: DIZ. The method, boiled down:
as §1

The subject of another test is Candida albicans. In words: Antifungal activity against Candida albicans AUMC 418 assessed as diameter of growth inhibition zone at 20 mg/ml at 28 degC after 7 days. As to conditions: AUMC 418, 168 h, read-out: DIZ. Put shortly: as §1
Another test relates to Micrococcus luteus. In words: Antibacterial activity against Micrococcus luteus AUMC B-112 assessed as diameter of growth inhibition zone at 20 mg/ml at 28 degC after 48 hrs. As to conditions: AUMC B-112, 48 h, read-out: DIZ. The method, boiled down: (§2)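 Inocula: each bacterial strain grown 48 h in nutrient broth (30 ml per flask). For the assay, 1 ml microbial suspension and 15 ml nutrient agar were poured into each 10 cm Petri plate, compound solutions were applied, and the diameter of the inhibition zone was read.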

In the next test the test system is Serratia marcescens. In words: Antibacterial activity against Serratia marcescens AUMC B-55 assessed as diameter of growth inhibition zone at 20 mg/ml at 28 degC after 48 hrs. As to conditions: AUMC B-55, 48 h, read-out: DIZ. Put shortly:
as §2

For the next test, the system named is Pseudomonas aeruginosa. In words: Antibacterial activity against Pseudomonas aeruginosa AUMC B-73 g assessed as diameter of growth inhibition zone at 20 mg/ml at 28 degC after 48 hrs. To be noted: read-out: DIZ. The method, boiled down:
as §2

Another test deals with Escherichia coli. Description: Antibacterial activity against Escherichia coli AUMC B-53 assessed as diameter of growth inhibition zone at 20 mg/ml at 28 degC after 48 hrs. To be noted: AUMC B-53, 48 h, read-out: DIZ. The method, boiled down: as §2
The subject of another test is Bacillus cereus. In words: Antibacterial activity against Bacillus cereus AUMC B-52 assessed as diameter of growth inhibition zone at 20 mg/ml at 28 degC after 48 hrs. To be noted: AUMC B-52, 48 h, read-out: DIZ. The method, boiled down:
as §2

A further test relates to Staphylococcus aureus. Description: Antibacterial activity against Staphylococcus aureus AUMC B-54 assessed as diameter of growth inhibition zone at 20 mg/ml at 28 degC after 48 hrs. As to conditions: AUMC B-54, 48 h, read-out: DIZ. The method, boiled down: as §2
Test [4] concerns Aspergillus flavus. In words: Antifungal activity against Aspergillus flavus AUMC 3214 assessed as growth inhibition at 28 degC after 7 days. As to conditions: for MIC: Aspergillus flavus, AUMC 3214, 168 h.
Test [5] has as its system Trichophyton rubrum. In words: Antifungal activity against Trichophyton rubrum AUMC 1804 assessed as growth inhibition at 28 degC after 7 days. To be noted: for MIC: Trichophyton rubrum, AUMC 1804, 168 h.

Usually MIC stands for the lowest concentration that inhibits growth of the organism.

As for `Cc1nn(-c2ccccc2)c2nc3c(nc12)/C(=N/N)c1ccccc1-3`, the zone of inhibition at 20000 µg/mL (in the test on Geotrichum candidum; in test [1]; with Fusarium oxysporum; in the test with Aspergillus flavus [2]; in the test with Trichophyton rubrum [3]; with Candida albicans) was 0 mm in each case. Besides, the zone of inhibition at 20000 µg/mL with Micrococcus luteus worked out at 0 mm; in the test on Serratia marcescens it was 0 mm; in the test with Pseudomonas aeruginosa it was 0 mm; with Escherichia coli, 8 mm; in the test on Bacillus cereus, 0 mm; in the test with Staphylococcus aureus, 8 mm.
Regarding `CCOC(=O)C1S/C(=N\N=C2/c3ccccc3-c3nc4c(nc32)c(C)nn4-c2ccccc2)NC1=O` (stereo not given), the results for the “diameter of the inhibition zone (DIZ)” value in the test on Aspergillus flavus [4] and in the test on Trichophyton rubrum [5] were 10 mm and 16 mm, respectively. The values for the MIC with Aspergillus flavus [4] and with Trichophyton rubrum [5] were 2500 µg/mL (≈ 5020 µM) and 300 µg/mL (≈ 603 µM), respectively. The zone of inhibition at 20000 µg/mL amounted to 10 mm in the test on Geotrichum candidum; 0 mm in test [1]; 0 mm in the test on Fusarium oxysporum; 13 mm with Aspergillus flavus [2]; 30 mm in the test with Trichophyton rubrum [3]; 0 mm in the test with Candida albicans. For the same compound, the zone of inhibition at 20000 µg/mL in the test on Micrococcus luteus worked out at 0 mm; in the test with Serratia marcescens, 0 mm; in the test on Pseudomonas aeruginosa, 8 mm; in the test on Escherichia coli it was 8 mm; in the test on Bacillus cereus it was 0 mm; with Staphylococcus aureus, 8 mm.
As for `Cc1nn(-c2ccccc2)c2nc3c(nc12)/C(=N/N=C1/NC(=O)CS1)c1ccccc1-3`, the entries for the “diameter of the inhibition zone (DIZ)” value in the test on Aspergillus flavus [4] and in the test with Trichophyton rubrum [5] were 10 mm and 12 mm, respectively. The MIC with Aspergillus flavus [4] was found to be 5000 µg/mL (≈ 11800 µM); in the test with Trichophyton rubrum [5], 600 µg/mL (≈ 1410 µM). The zone of inhibition at 20000 µg/mL came out at 10 mm in the test with Geotrichum candidum; 0 mm in test [1]; 0 mm with Fusarium oxysporum; 12 mm with Aspergillus flavus [2]; 26 mm in the test with Trichophyton rubrum [3]; 0 mm with Candida albicans. In addition, the zone of inhibition at 20000 µg/mL in the test on Micrococcus luteus was found to be 0 mm; with Serratia marcescens, 0 mm; in the test with Pseudomonas aeruginosa, 8 mm; with Escherichia coli it was 8 mm; in the test on Bacillus cereus it was 0 mm; with Staphylococcus aureus, 10 mm.
Regarding `Cc1nn(-c2ccccc2)c2nc3c(nc12)/C(=N/N=c1/[nH]c(-c2ccccc2)cs1)c1ccccc1-3`, the “diameter of the inhibition zone (DIZ)” value in the test on Aspergillus flavus [4] stood at 12 mm; with Trichophyton rubrum [5], 14 mm. Besides, the values for the MIC in the test with Aspergillus flavus [4] and in the test with Trichophyton rubrum [5] were 2500 µg/mL (≈ 5150 µM) and 300 µg/mL (≈ 618 µM), respectively. The zone of inhibition at 20000 µg/mL in the test with Geotrichum candidum stood at 10 mm; in [1], 0 mm; with Fusarium oxysporum it was 0 mm; in the test with Aspergillus flavus [2] it was 16 mm; in the test on Trichophyton rubrum [3] it was 30 mm; in the test on Candida albicans, 0 mm. For the same compound, the zone of inhibition at 20000 µg/mL in the test on Micrococcus luteus was determined as 0 mm; in the test on Serratia marcescens, 0 mm; with Pseudomonas aeruginosa, 0 mm; in the test on Escherichia coli, 8 mm; in the test on Bacillus cereus it was 0 mm; in the test on Staphylococcus aureus it was 10 mm.
For the compound `Cc1nn(-c2ccccc2)c2nc3c(nc12)Cc1ccccc1-3`, the zone of inhibition at 20000 µg/mL (in the test with Geotrichum candidum; in test [1]; in the test with Fusarium oxysporum; with Aspergillus flavus [2]; in the test with Trichophyton rubrum [3]; with Candida albicans) was 0 mm throughout. In addition, the zone of inhibition at 20000 µg/mL is 0 mm with Micrococcus luteus; 0 mm in the test with Serratia marcescens; 0 mm in the test with Pseudomonas aeruginosa; 0 mm in the test with Escherichia coli; 0 mm in the test on Bacillus cereus; 8 mm in the test on Staphylococcus aureus.
For the compound `Cc1nn(-c2ccccc2)c2nc3c(nc12)/C(=C/c1ccccc1Cl)c1ccccc1-3`, the “diameter of the inhibition zone (DIZ)” value is 9 mm in the test on Aspergillus flavus [4] and 10 mm in the test with Trichophyton rubrum [5]. The minimum inhibitory concentration (MIC) stood at 20000 µg/mL (≈ 47500 µM) with Aspergillus flavus [4] and 600 µg/mL (≈ 1430 µM) in the test on Trichophyton rubrum [5]. Also, the zone of inhibition at 20000 µg/mL with Geotrichum candidum was 0 mm; in test [1], 0 mm; with Fusarium oxysporum it was 0 mm; in the test on Aspergillus flavus [2], 9 mm; with Trichophyton rubrum [3], 26 mm; in the test on Candida albicans, 0 mm. Moreover, the zone of inhibition at 20000 µg/mL in the test with Micrococcus luteus came out at 0 mm; in the test with Serratia marcescens, 0 mm; in the test with Pseudomonas aeruginosa it was 8 mm; in the test with Escherichia coli, 8 mm; with Bacillus cereus it was 0 mm; in the test on Staphylococcus aureus, 10 mm.
On to `Cc1nn(-c2ccccc2)c2nc3c(nc12)C(=O)c1ccccc1-3`, for which the zone of inhibition at 20000 µg/mL (in the test with Geotrichum candidum; in [1]; in the test on Fusarium oxysporum; in the test with Aspergillus flavus [2]; in the test with Trichophyton rubrum [3]; with Candida albicans) was 0 mm each time. Moreover, the zone of inhibition at 20000 µg/mL is 0 mm with Micrococcus luteus; 0 mm in the test on Serratia marcescens; 0 mm with Pseudomonas aeruginosa; 10 mm in the test on Escherichia coli; 0 mm with Bacillus cereus; 8 mm in the test with Staphylococcus aureus.
With `CCOC(=O)/C(C#N)=C1\c2ccccc2-c2nc3c(nc21)c(C)nn3-c1ccccc1`, the zone of inhibition at 20000 µg/mL in the test on Geotrichum candidum was 0 mm; in test [1], 0 mm; with Fusarium oxysporum, 0 mm; with Aspergillus flavus [2], 0 mm; with Trichophyton rubrum [3] it was 0 mm; in the test on Candida albicans, 10 mm. The zone of inhibition at 20000 µg/mL in the test with Micrococcus luteus was 0 mm; in the test on Serratia marcescens it was 0 mm; in the test with Pseudomonas aeruginosa it was 8 mm; in the test with Escherichia coli it was 8 mm; in the test on Bacillus cereus, 0 mm; in the test on Staphylococcus aureus it was 8 mm.
As to `Cc1nn(-c2ccccc2)c2nc3c(nc12)/C(=N\O)c1ccccc1-3`, the zone of inhibition at 20000 µg/mL (with Geotrichum candidum; in [1]; in the test with Fusarium oxysporum; in the test with Aspergillus flavus [2]; in the test on Trichophyton rubrum [3]; with Candida albicans) was 0 mm in each case. Also, the zone of inhibition at 20000 µg/mL was determined as 0 mm in the test on Micrococcus luteus; 0 mm in the test on Serratia marcescens; 8 mm with Pseudomonas aeruginosa; 0 mm with Escherichia coli; 0 mm with Bacillus cereus; 8 mm with Staphylococcus aureus.
On to `O=C(N[C@H](CO)[C@H](O)c1ccc([N+](=O)[O-])cc1)C(Cl)Cl` [CHLORAMPHENICOL], for which the zone of inhibition at 20000 µg/mL with Micrococcus luteus worked out at 20 mm; in the test with Serratia marcescens it was 20 mm; in the test on Pseudomonas aeruginosa, 18 mm; in the test on Escherichia coli, 18 mm; in the test with Bacillus cereus it was 22 mm; in the test on Staphylococcus aureus, 18 mm.
For `Clc1ccccc1C(c1ccccc1)(c1ccccc1)n1ccnc1` [CLOTRIMAZOLE], the “diameter of the inhibition zone (DIZ)” value was determined as 15 mm in the test on Aspergillus flavus [4] and 35 mm in the test on Trichophyton rubrum [5]. Further, the results for the MIC in the test on Aspergillus flavus [4] and with Trichophyton rubrum [5] were 150 µg/mL (≈ 435 µM) and 80 µg/mL (≈ 232 µM), respectively. The zone of inhibition at 20000 µg/mL in the test with Geotrichum candidum is 26 mm; in [1], 28 mm; with Fusarium oxysporum, 20 mm; in the test on Aspergillus flavus [2] it was 44 mm; in the test with Trichophyton rubrum [3], 36 mm; in the test with Candida albicans, 24 mm.
